Rows were chosen to be rich in hits. Some 2.9% of all compounds tested hit in one or more screens of this group.
TRPC4 agonist – activators of mouse TRPC4 channel; B-score at 10 µM; AID 2237; HEK293 TRPC4beta/mu-opioid, Fluo4 calcium fluorescence; stronger effect = higher value; 310,000 tested, 0.49% active; Q9QUQ5;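 active = B-score above 5 SD of library B-scores, and initial fluorescence ratio not above library mean plus 5 SD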;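 also: positive B-score marks a calcium rise read as TRPC4 activation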
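Incubation: 45 min room-temperature Fluo4 loading, 110 s read / System: HEK293 cells stably co-expressing mouse TRPC4beta and mu-opioid receptor / Signal: Fluo4 fluorescence, kinetic / Control set: buffer (low) and maximal DAMGO (high) / Measure: integrated baseline-normalised fluorescence ratio, converted to per-well B score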
TRPC4 PAM – TRPC4 (mouse) allosteric potentiation; Q9QUQ5; HEK293 TRPC4beta/mu-opioid, DAMGO EC20, Fluo-4 Ca2+ flux; stronger effect = higher value; B-score at 10 µM; 310,000 tested, 0.42% active; AID 2227;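 active = B-score of calcium response area above 5 SD of library B-scores, with initial fluorescence ratio within 5 SD of library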;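 also: B-score of integrated fluorescence ratio over time as area under calcium response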
Kir21 inh – blocks the mouse Kir2.1 inward-rectifier potassium channel. 310,000 tested, 0.85% active. HEK293-Kir2.1, FluxOR thallium flux fluorescence; stronger effect = lower value. B-score at 10 µM. AID 1672;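 active = fluorescence ratio B-score at or below minus 3 SD of library scores, with starting-brightness B-score within 2 SD, cut at about -4.2 in these data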;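 also: channel flux triggered by added potassium and thallium sulfate stimulus; B-score of peak minus minimum fluorescence over baseline after thallium stimulus; more negative B-score means stronger Kir2.1 block with less thallium influx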
TRPC6 inh – blocks the mouse TRPC6 cation channel. B-score at 10 µM. Q61143. 310,000 tested, 1.1% active. HEK293-TRPC6, membrane potential dye, ACh-evoked depolarization; stronger effect = lower value;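 active = B-score under library mean minus 3 SD, initial fluorescence not abnormally high, positive integrated signal ratio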;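 also: B-score derived from integrated fluorescence ratio over the kinetic read; more negative B-score means stronger inhibition of depolarization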
TRPC4 block – inhibitors of mouse TRPC4 channel; Q9QUQ5; HEK293 TRPC4beta/mu-opioid, DAMGO-evoked Fluo4 calcium flux; stronger effect = lower value; B-score at 10 µM; 300,000 tested, 0.39% active;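 active = B-score over 3 SD under the library average, no early fluorescence shift, positive overall ratio signal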
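Signal: kinetic Fluo4 fluorescence imaging of calcium influx. Material: stable TRPC4beta/mu-opioid receptor HEK293 cells. Probe or stimulus: DAMGO in two steps, submaximal then maximal.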
TRPC6 activator – activators of mouse TRPC6 channel; Q61143; HEK293-TRPC6 membrane potential dye fluorescence; stronger effect = higher value; B-score at 10 µM; 310,000 tested, 0.13% active; AID 2550;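 active = B-score of the integrated fluorescence ratio above library mean plus 3 SD, and starting fluorescence ratio within library mean plus 5 SD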;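 also: higher score means more depolarization so channel activation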
HEK293 MPD ctr – parental HEK293 nonspecific activity of TRPC6 modulators; membrane potential dye fluorescence; AID 488924; 2,400 tested, 51% active; membrane potential signal change, % at 10 µM; shares compounds with TRPC6 inh;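 active = membrane potential signal moves up or down beyond 5 SD from buffer-only wells, on both duplicate plates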
HEK293 MPD ctr 2 – second check of TRPC6 modulator effects in parental HEK293 cells | 2,400 tested, 14% active | inhibition, % at 10 µM | shares compounds with TRPC6 inh | membrane potential dye fluorescence; after compound, maximal acetylcholine stimulation;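 active = membrane potential signal drops by more than 5 SD from the mean control signal, in both duplicate plates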;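 also: plate controls were acetylcholine ECmax control wells for no effect and buffer only wells for full effect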
TRPC4 ctr mod – selectivity of TRPC6 modulators against mouse TRPC4; percent change from control (negative = decrease, positive = increase), % at 10 µM; shares compounds with TRPC6 inh; AID 488927; 2,400 tested, 69% active; HEK293 TRPC4/mu-opioid, membrane potential fluorescence;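 active = membrane potential signal moved up or down beyond 5 SD of buffer control wells, in both duplicate plates, actives on both sides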;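 also: plate controls were assay buffer wells for no effect and DAMGO maximal-effect wells for full effect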
TRPC4/MOR inh 2 – second check of whether TRPC6 modulators also affect mouse TRPC4; shares compounds with TRPC6 inh; HEK293 TRPC4/mu-opioid, membrane potential dye fluorescence; stimulated with maximal-effect DAMGO; inhibition, % at 10 µM; 2,400 tested, 55% active; AID 488928;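 active = drop in membrane potential signal beyond 5 SD of the control wells in both duplicate plates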;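 also: TRPC4 counter screen for TRPC6 hits run under conditions tuned for TRPC6 not TRPC4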
TRPC6 block conf – mouse TRPC6 inhibitor confirmation; inhibition, % at 10 µM; HEK293-TRPC6, membrane potential dye, ACh-evoked depolarization; 3,300 tested, 43% active; shares compounds with TRPC6 inh;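 active = fluorescence ratio falls more than 5 SD below the full-stimulation control mean, in both duplicate runs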;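 also: integrated fluorescence ratio of peak minus minimum over baseline after agonist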
TRPC6 act confirm – confirmation of mouse TRPC6 activators; HEK293-TRPC6 membrane potential dye fluorescence, FDSS; activation, % at 10 µM; shares compounds with TRPC6 inh; 2,800 tested, 11% active;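 active = ratio signal rise beyond 5 SD above unstimulated control wells' mean, seen in both duplicate runs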;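 also: plate controls were buffer EC0 wells for no effect and acetylcholine ECmax response for full effect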
* = called active by the depositor; i = inactive; / = no result given.

SMILES	TRPC4 agonist	TRPC4 PAM	Kir21 inh	TRPC6 inh	TRPC4 block	TRPC6 activator	HEK293 MPD ctr	HEK293 MPD ctr 2	TRPC4 ctr mod	TRPC4/MOR inh 2	TRPC6 block conf	TRPC6 act confirm
c1cnc2c(C3NCCc4c3[nH]c3ccccc43)cccc2c1 (centres undefined)	i	i	-0.72	-6.6*	i	i	i	i	i	72%*	50%*	i
CCOC(=O)C1=C(C)N(C)C(=S)NC1c1ccccc1 (centres undefined)	i	i	-1.6	i	i	i	/	/	/	/	/	/
O=C1c2cccc3cccc(c23)C(=O)N1CCN1CCN(CC(O)COc2ccccc2)CC1 (centres undefined)	i	i	-0.11	-5.2*	i	i	i	i	i	i	i	i
CCCCN(C)CC(O)Cn1cc(/C=C/C(=O)c2cccs2)c2ccccc21 (centres undefined)	i	i	-7	i	i	i	/	/	/	/	/	/
CN(C)CCCN(C(=O)c1ccc(C(=O)c2ccccc2)cc1)c1nc2c(F)cccc2s1	i	i	-2.5	-6.2*	i	i	i	i	i	82%*	60%*	i
c1ccc(CN2CCN(Cc3nnc(-c4ccccc4)o3)CC2)cc1	i	i	-0.57	-5.6*	i	i	i	66%*	11%*	i	64%*	/
COc1cc(/C=C/c2nc3ccc([N+](=O)[O-])cc3s2)ccc1OCC(=O)O	i	i	1.9	-6.7*	i	i	-69%*	i	-20%*	i	i	i
Cc1cc(N2CCN(C)CC2)nc2ccc(NC(=S)NCCCN3CCc4ccccc4C3)cc12	i	i	-3	i	i	i	/	/	/	/	/	/
CCc1cc(-c2[nH]ncc2-c2ccc(OC)cc2)c(O)cc1O	i	i	-2.2	i	i	i	/	/	/	/	/	/
Cc1cc(C)c2c(C)c(C(=O)NCc3ccc(S(N)(=O)=O)cc3)oc2c1	i	i	-0.44	i	i	i	/	/	/	/	/	/
COc1cc(/C=C(\C#N)c2nc3ccccc3[nH]2)cc(OC)c1O	i	i	-7	-5.3*	i	14*	612%*	i	100%*	58%*	i	i
Cc1ccccc1C(OCCN(C(C)C)C(C)C)c1ccccc1 (centres undefined)	i	i	-2.7	-5*	i	i	209%*	88%*	44%*	44%*	80%*	/

Screening data as filed in PubChem BioAssay.
